Reference: ChEMBL document CHEMBL1149144, “Structure-based design of potent retinoid X receptor alpha agonists” (J Med Chem, 2004)
Each block holds one molecule with its values, some of them ahead of it.

Columns and labels:
[1] = biological target: T1, Retinoic acid receptor alpha (Homo sapiens, UniProt P10276); assay: Effective concentration for Retinoic acid receptor alpha activity in CV-1 cells; type: functional, cell-based
T1 sequence (P10276 whole entry): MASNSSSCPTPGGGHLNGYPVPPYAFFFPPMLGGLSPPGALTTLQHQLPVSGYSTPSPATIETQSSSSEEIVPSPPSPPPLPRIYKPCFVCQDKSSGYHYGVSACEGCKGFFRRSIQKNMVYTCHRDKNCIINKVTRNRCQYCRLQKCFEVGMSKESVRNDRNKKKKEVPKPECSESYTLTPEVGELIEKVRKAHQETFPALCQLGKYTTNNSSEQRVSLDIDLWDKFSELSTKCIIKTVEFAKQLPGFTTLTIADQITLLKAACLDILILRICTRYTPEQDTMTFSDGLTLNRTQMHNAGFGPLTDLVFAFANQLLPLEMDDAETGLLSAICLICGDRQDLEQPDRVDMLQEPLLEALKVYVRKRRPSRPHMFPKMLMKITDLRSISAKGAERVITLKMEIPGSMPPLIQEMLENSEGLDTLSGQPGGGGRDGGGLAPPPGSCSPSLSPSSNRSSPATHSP
In short: (§1)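 CV-1 monkey kidney cells transiently transfected with a full-length hRXRα expression vector (RXRα) or a GAL4-hRARα vector (RARα), each with an RXRα- or RARα-responsive reporter gene construct. Top concentration 10 µM; EC50 calculated from the reporter response.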

[2] = biological target: T1, Retinoic acid receptor alpha; assay: Binding affinity for retinoic acid receptor alpha (RARalpha), using 9-cis-[3H]-retinoic acid
In short: (§2)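 Scintillation proximity binding assay; Ki from competition of 2.5 nM 9-cis-RA at RXRα and RARα, with test compound up to 10 µM.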

[3] = biological target: T2, Retinoic acid receptor RXR-alpha (Homo sapiens, UniProt P19793); assay: Effective concentration for Retinoid X receptor alpha activity in CV-1 cells; type: functional, cell-based; in short: as §1
T2 sequence (P19793 whole entry): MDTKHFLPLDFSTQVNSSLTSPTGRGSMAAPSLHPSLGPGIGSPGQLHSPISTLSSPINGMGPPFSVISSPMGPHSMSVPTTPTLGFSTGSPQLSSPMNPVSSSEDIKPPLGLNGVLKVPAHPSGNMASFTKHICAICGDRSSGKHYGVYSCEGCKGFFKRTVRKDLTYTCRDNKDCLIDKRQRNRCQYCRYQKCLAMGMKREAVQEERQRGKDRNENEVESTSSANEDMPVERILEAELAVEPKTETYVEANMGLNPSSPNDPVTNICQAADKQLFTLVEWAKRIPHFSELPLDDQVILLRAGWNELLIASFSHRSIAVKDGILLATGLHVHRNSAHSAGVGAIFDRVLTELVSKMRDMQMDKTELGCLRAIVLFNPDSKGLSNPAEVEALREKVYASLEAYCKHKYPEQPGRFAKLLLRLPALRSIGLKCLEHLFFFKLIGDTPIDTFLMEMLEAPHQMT

[4] = biological target: T2, Retinoic acid receptor RXR-alpha; assay: Binding affinity for retinoid X receptor alpha (RXRalpha), using 9-cis-[3H]-retinoic acid; in short: as §2
[5] = biological target: T2, Retinoic acid receptor RXR-alpha; assay: Effective concentration for Retinoid X receptor alpha activity in CV-1 cells; Partial agonist; type: functional, cell-based; in short: as §1
[6] = system: Rattus norvegicus; assay: Effect on percent change in weight of liver to body at 30 mg/kg was measured in vivo in rats; type: functional
In short: (§3)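 Male Zucker diabetic fatty (ZDF) rats dosed orally with vehicle or compound in vehicle.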

[7] = system: Rattus norvegicus; assay: Antihyperglycemic activity of compound at 3 mg/kg was measured as percent glycosylated hemoglobin in vivo in rats; type: functional; in short: as §3
[8] = system: Mus musculus; assay: Effect on lipid hydrolysis at 100 mg/kg was measured in vivo in mice; type: functional
In short: (§4)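 Male diabetic db/db mice were given the test agent orally in vehicle, with a vehicle-only control group.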

[9] = system: Mus musculus; assay: Effect on lipid hydrolysis at 10 mg/kg was measured in vivo in mice; type: functional; in short: as §4
[10] = system: Rattus norvegicus; assay: Effect on percent change in weight of liver to body at 3 mg/kg was measured in vivo in rats; type: functional; in short: as §3
[11] = system: Mus musculus; assay: Antihyperglycemic activity of compound at 30 mg/kg was measured as percent glycosylated hemoglobin in vivo in mice; type: functional
In short: (§5)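 Male diabetic db/db mice given vehicle or compound in vehicle orally.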

[12] = system: Mus musculus; assay: Effect on nonesterified free fatty acid at 30 mg/kg was measured in vivo in mice; type: functional; in short: as §5
[13] = system: Rattus norvegicus; assay: Effect on lipid hydrolysis at 3 mg/kg was measured in vivo in rats; type: functional
In short: (§6)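 Male Zucker diabetic fatty (ZDF) rats were given the test agent orally in vehicle, with a vehicle-only control group.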

[14] = system: Rattus norvegicus; assay: Effect on aspartate aminotransferase release by liver at 10 mg/kg was measured in vivo in rats; type: functional; in short: as §3
[15] = system: Rattus norvegicus; assay: Effect on nonesterified free fatty acid at 3 mg/kg was measured in vivo in rats; type: functional; in short: as §3
[16] = system: Rattus norvegicus; assay: Effect on aspartate aminotransferase release by liver at 3 mg/kg was measured in vivo in rats; type: functional; in short: as §3
[17] = system: Rattus norvegicus; assay: Antihyperglycemic activity of compound at 30 mg/kg was measured as percent glycosylated hemoglobin in vivo in rats; type: functional; in short: as §3
[18] = system: Mus musculus; assay: Antihyperglycemic activity of compound at 10 mg/kg was measured as percent glycosylated hemoglobin in vivo in mice; type: functional; in short: as §5
[19] = system: Mus musculus; assay: Effect on lipid hydrolysis at 30 mg/kg was measured in vivo in mice; type: functional; in short: as §4
[20] = system: Rattus norvegicus; assay: Antihyperglycemic activity of compound was determined in vivo in rats; type: functional; in short: as §6
[21] = system: Rattus norvegicus; assay: Effect on nonesterified free fatty acid at 10 mg/kg was measured in vivo in rats; type: functional; in short: as §3
[22] = system: Mus musculus; assay: Effect on nonesterified free fatty acid at 100 mg/kg was measured in vivo in mice; type: functional; in short: as §5
[23] = system: Mus musculus; assay: Effect on percent change in weight of liver to body at 30 mg/kg was measured in vivo in mice; type: functional; in short: as §5
[24] = system: Mus musculus; assay: Effect on nonesterified free fatty acid at 10 mg/kg was measured in vivo in mice; type: functional; in short: as §5
[25] = system: Rattus norvegicus; assay: Effect on lipid hydrolysis at 30 mg/kg was measured in vivo in rats; type: functional; in short: as §6
[26] = system: Mus musculus; assay: Antihyperglycemic activity of compound at 100 mg/kg was determined in vivo in mice; type: functional; in short: as §4
[27] = system: Rattus norvegicus; assay: Effect on aspartate aminotransferase release by liver at 30 mg/kg was measured in vivo in rats; type: functional; in short: as §3
[28] = system: Rattus norvegicus; assay: Antihyperglycemic activity of compound at 3 mg/kg was determined in vivo in rats; type: functional; in short: as §6
[29] = system: Rattus norvegicus; assay: Antihyperglycemic activity of compound at 10 mg/kg was determined in vivo in rats; type: functional; in short: as §6
[30] = system: Rattus norvegicus; assay: Effect on lipid hydrolysis at 10 mg/kg was measured in vivo in rats; type: functional; in short: as §6
[31] = system: Mus musculus; assay: Antihyperglycemic activity of compound at 100 mg/kg was measured as percent glycosylated hemoglobin in vivo in mice; type: functional; in short: as §5
[32] = system: Mus musculus; assay: Effect on aspartate aminotransferase release by liver at 100 mg/kg was measured in vivo in mice; type: functional; in short: as §5
[33] = system: Mus musculus; assay: Antihyperglycemic activity of compound at 30 mg/kg was determined in vivo in mice; type: functional; in short: as §4
[34] = system: Rattus norvegicus; assay: Antihyperglycemic activity of compound at 10 mg/kg was measured as percent glycosylated hemoglobin in vivo in rats; type: functional; in short: as §3
[35] = system: Mus musculus; assay: Effect on aspartate aminotransferase release by liver at 10 mg/kg was measured in vivo in mice; type: functional; in short: as §5
[36] = system: Rattus norvegicus; assay: Effect on percent change in weight of liver to body at 10 mg/kg was measured in vivo in rats; type: functional; in short: as §3
[37] = system: Rattus norvegicus; assay: Effect on nonesterified free fatty acid at 30 mg/kg was measured in vivo in rats; type: functional; in short: as §3
[38] = system: Mus musculus; assay: Effect on percent change in weight of liver to body at 10 mg/kg was measured in vivo in mice; type: functional; in short: as §5
[39] = system: Mus musculus; assay: Effect on percent change in weight of liver to body at 100 mg/kg was measured in vivo in mice; type: functional; in short: as §5
[40] = system: Mus musculus; assay: Effect on aspartate aminotransferase release by liver at 30 mg/kg was measured in vivo in mice; type: functional; in short: as §5
[41] = system: Mus musculus; assay: Antihyperglycemic activity of compound at 10 mg/kg was determined in vivo in mice; type: functional; in short: as §4

Compound: O=C1NC(=O)/C(=C/c2ccc(-c3cccc(C(F)(F)F)c3)o2)S1
Ki [4]: 7400 nM

Compound: CC1(C)CCC(C)(C)c2cc(Cc3coc(/C=C/C(=O)O)c3)ccc21
Ki [2]: > 1000 nM
Ki [4]: 138 nM

Compound: CC1(C)CCC(C)(C)c2cc(C3CCCc4oc(/C=C/C(=O)O)cc43)ccc21 (racemic)
Activity [6]: 7.06%
Activity [7]: 7.75%
Activity [8]: 62 mg/dL
Activity [9]: 91 mg/dL
Activity [10]: 5.74%
EC50 [1]: > 10000 nM
Ki [2]: > 1000 nM
Activity [11]: 8.84%
Activity [12]: 0.56 m equiv l-1
EC50 [3]: 3 nM
Activity [13]: 2462 mg/dL
Activity [14]: 108 U l-1
Activity [15]: 0.8 m equiv l-1
Activity [16]: 98 U l-1
Activity [17]: 7.04%
Ki [4]: 6 nM
Activity [18]: 9.41%
Activity [19]: 83 mg/dL
Activity [20]: 118 mg/dL
Activity [21]: 0.49 m equiv l-1
Activity [22]: 0.4 m equiv l-1
Activity [23]: 8.58%
Activity [24]: 0.45 m equiv l-1
Activity [25]: 1353 mg/dL
Activity [26]: 233 mg/dL
Activity [27]: 136 U l-1
Activity [28]: 147 mg/dL
Activity [29]: 129 mg/dL
Activity [30]: 2199 mg/dL
Activity [31]: 8.51%
Activity [32]: 158 U l-1
Activity [33]: 309 mg/dL
Activity [34]: 7.44%
Activity [35]: 137 U l-1
Activity [36]: 6.56%
Activity [37]: 0.38 m equiv l-1
Activity [38]: 8.23%
Activity [39]: 9.33%
Activity [40]: 116 U l-1
Activity [41]: 346 mg/dL

Compound: CC1(C)CCC(C)(C)c2cc(C3CCCc4oc(/C=C/C(=O)O)cc43)ccc21 (single isomer, unassigned)
EC50 [1]: > 10000 nM
Ki [2]: > 1000 nM
EC50 [3]: 40 nM
Ki [4]: 200 nM

Compound: CC1(C)CCC(C)(C)c2cc(C3CCCc4oc(/C=C/C(=O)O)cc43)ccc21 (stereo in doubt)
EC50 [1]: > 10000 nM
Ki [2]: > 1000 nM
EC50 [3]: 5 nM
Ki [4]: 5 nM

Compound: CC1(C)CCC(C)(C)c2cc(C3CCCc4oc(/C=C/C(=O)O)cc43)ccc21 (stereo in doubt; 60)
EC50 [1]: > 790 nM
Ki [2]: > 1000 nM
EC50 [3]: 97 nM
Ki [4]: 90 nM

Next, values leading:

EC50 [1]: > 10000 nM
Ki [2]: > 1000 nM
EC50 [3]: 106 nM
Ki [4]: 158 nM
Compound: Cc1oc(/C=C/C(=O)O)cc1Cc1ccc2c(c1)C(C)(C)CCC2(C)C

EC50 [1]: > 10000 nM
Ki [2]: > 1000 nM
EC50 [3]: 20 nM
Ki [4]: 40 nM
Compound: CC1(C)CCC(C)(C)c2cc(C3CCCc4sc(/C=C/C(=O)O)cc43)ccc21 (stereo not given)

Ki [2]: > 1000 nM
EC50 [3]: 42 nM
Ki [4]: 158 nM
Compound: CC1(C)CCC(C)(C)c2cc(C3CCCc4oc(/C=C/C(=O)O)nc43)ccc21 (stereo not given)

EC50 [1]: > 10000 nM
Ki [2]: > 1000 nM
Ki [4]: 100 nM
EC50 [5]: 137 nM
Compound: CCCOc1cc2c(cc1C1CCCc3oc(/C=C/C(=O)O)cc31)C(C)(C)CCC2(C)C (stereo not given)
